Experimental data reported in ChEMBL document CHEMBL1121744, “Synthesis and antihypertensive activity of a series of 8-substituted 1-oxa-3,8-diazaspiro[4.5]decan-2-ones” (J Med Chem, 1981).
Activity calls are given as the source filed them. The calls are words filed in the database; no cut-off is given here.

Experiments:
Canis familiaris [1] = experiment: Change in mean arterial pressure in anesthetized dogs for a dose of 10 mg/kg; type: functional, Canis lupus familiaris, Artery
Procedure, shortened: (§1)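 Dogs anesthetized with sodium pentobarbital (35 mg/kg iv), femoral artery cannulated for pressure, ECG-triggered heart rate, femoral vein for dosing. Rising iv doses were given 90 min apart, and each dose is the full dose, not cumulative. Value is the maximal mean arterial pressure change 10–15 min after each dose, two dogs per compound, ±3 mmHg. Saline served as control.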

Canis familiaris [2] = experiment: Percent inhibition of the pressor responses to 1 ug/kg iv Epinephrine in pentobarbital-anesthetized dogs for a dose of 0.1 mg/kg; type: functional; conditions: Canis lupus familiaris
Procedure, shortened: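 Dogs anesthetized with sodium pentobarbital 35 mg/kg iv; femoral artery cannulated for blood pressure, femoral vein for dosing. Epinephrine 1 μg/kg iv given at about 10-min intervals before and after increasing test doses. Test doses given iv at 90-min intervals. Result is per cent inhibition of the pressor response.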

Rattus norvegicus [3] = experiment: The antihypertensive activity as percentage fall in systolic blood pressure in spontaneously hypertensive rats after a period of 3 hr for a dose of 50 mg/kg po
Rattus norvegicus [4] = experiment: The antihypertensive activity as percentage fall in systolic blood pressure in spontaneously hypertensive rats after a period of 4 hr for a dose of 50 mg/kg po
Rattus norvegicus [5] = experiment: The antihypertensive activity as percentage fall in systolic blood pressure in spontaneously hypertensive rats after a period of 2 hr for a dose of 50 mg/kg po
Canis familiaris [6] = experiment: Percent inhibition of the pressor responses to 0.75 ug/kg iv norepinephrine in pentobarbital-anesthetized dogs for a dose of 0.316 mg/kg; type: functional; conditions: Canis lupus familiaris
Procedure, shortened: (§2)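 Pentobarbital-anesthetized dogs (35 mg/kg iv) with femoral arterial pressure recording. Epinephrine (1 μg/kg), norepinephrine (0.75 μg/kg) and phenylephrine (7.5 μg/kg) iv challenges were given about every 10 min before and after rising iv test doses, which were spaced 90 min apart. Value is % inhibition of the pressor response.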

Canis familiaris [7] = experiment: Percent inhibition of the pressor responses to 0.75 ug/kg iv norepinephrine in pentobarbital-anesthetized dogs for a dose of 1 mg/kg; type: functional; conditions: Canis lupus familiaris; procedure, shortened: as §2
Canis familiaris [8] = experiment: Change in mean arterial pressure in anesthetized dogs for a dose of 0.01 mg/kg; type: functional, Canis lupus familiaris, Artery; procedure, shortened: as §1
Rattus norvegicus [9] = experiment: The antihypertensive activity as percentage fall in systolic blood pressure in spontaneously hypertensive rats after a period of 1 hr for a dose of 25 mg/kg po; type: functional, Artery
Procedure, shortened: (§3)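 Male Okamoto-Aoki SHR, trained, in groups of four matched for mean systolic pressure; one group per run received water vehicle. Oral dosing in water (0.1 mL per 10 g) on two consecutive mornings. After the day-2 dose, rats were restrained at 30.0 ± 1.0 °C. Systolic pressure was read by tail cuff (inflated to 300 mmHg, first pulse) at 1–4 h. % fall is versus the untreated control group, by 1-tail t test (p ≤ 0.05).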

Rattus norvegicus [10] = experiment: The antihypertensive activity as percentage fall in systolic blood pressure in spontaneously hypertensive rats after a period of 2 hr for a dose of 25 mg/kg po; NS=Not significant; type: functional, organism-based; design: dose 25 mg/kg; conditions: Artery; procedure, shortened: as §3
Rattus norvegicus [11] = experiment: The antihypertensive activity as percentage fall in systolic blood pressure in spontaneously hypertensive rats after a period of 3 hr for a dose of 25 mg/kg po; type: functional, Artery; procedure, shortened: as §3

Structure (SMILES) | MAP (Canis familiaris [1]) [mmHg] | inhibition in vivo at 0.1 mg/kg (Canis familiaris [2]) [%] | Decrease in blood pressure (Rattus norvegicus [3]) [%] | Decrease in blood pressure (Rattus norvegicus [4]) [%] | Decrease in blood pressure (Rattus norvegicus [5]) [%] | inhibition in vivo at 0.316 mg/kg (Canis familiaris [6]) [%] | inhibition in vivo at 1 mg/kg (Canis familiaris [7]) [%] | MAP (Canis familiaris [8]) [mmHg] | Decrease in blood pressure (Rattus norvegicus [9]) [%] | Decrease in blood pressure (Rattus norvegicus [10]) | Decrease in blood pressure (Rattus norvegicus [11]) [%]
O=C1NCC2(CCN(CCc3c[nH]c4ccccc34)CC2)O1 | -6 | > 100 | 8 | 11 | 10 |  |  |  |  |  | 
CN1CC2(CCN(CC(O)C3COc4ccccc4O3)CC2)OC1=O (stereo unspecified) |  |  |  |  |  | 41 | 60 | 4 | 27 | inactive | 15
